As usually defined, the IC50 is the concentration at which inhibition is half-maximal. Read a low IC50 as inhibition by little substance.

From ChEMBL document CHEMBL1157227, “Cytotoxic pregnane steroids from the formosan soft coral Stereonephthya crystalliana” (J Nat Prod, 2006) come the findings set out here.

≈ marks a conversion by molar mass, not a printed value.

The subject of one assay is P388. Description: Cytotoxicity against mouse P388 cells. It is filed as functional, cell-based. In short, it runs like this: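 P-388 mouse lymphocytic leukemia cells provided by an academic lab; in vitro cytotoxicity by a previously described procedure; result given as ED50 in µg/mL, with ED50 ≤ 4.0 µg/mL taken as significant for pure compounds.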
For the next assay, the system named is HT-29. Description: Cytotoxicity against human HT29 cells. The class given is functional. The settings on record: read-out: ED50 (the source's name). The method, boiled down:
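HT-29 human colon adenocarcinoma cells from ATCC; in vitro cytotoxicity by a previously described procedure; result given as ED50 in µg/mL, with ED50 ≤ 4.0 µg/mL taken as significant for pure compounds.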

In turn, `C=C[C@H]1CC[C@H]2[C@@H]3CC[C@H]4C[C@@H](O)CC[C@]4(CO)[C@H]3CC[C@]12C` [STEREONSTEROID A] displayed an IC50 in the assay on P388 of 3.5 µg/mL (≈ 11 µM). Moreover, the EC50 with HT-29 came to 7.5 µg/mL (≈ 23.5 µM).

In turn, `C=C[C@H]1CC[C@H]2[C@@H]3CC[C@H]4C[C@@H](OC(C)=O)CC[C@]4(C=O)[C@H]3CC[C@]12C` [STEREONSTEROID B] returned a 50% inhibitory concentration (IC50) in the assay on P388 of 1.6 µg/mL (≈ 4.46 µM). Moreover, the EC50 in the assay with HT-29 is 1.7 µg/mL (≈ 4.74 µM).

Consider `C=C[C@H]1CC[C@H]2[C@@H]3CC[C@H]4C[C@@H](O[C@@H]5O[C@@H](C)[C@@H](OC(C)=O)[C@@H](O)[C@@H]5O)CC[C@]4(C)[C@H]3CC[C@]12C` [STEREONSTEROID F], for which, in the assay with P388, half-maximal inhibition (IC50) was put at 9.4 µg/mL (≈ 19.2 µM). In addition, the EC50 in the assay with HT-29 was 10.8 µg/mL (≈ 22 µM).

With `C=C[C@H]1CC[C@H]2[C@@H]3CC[C@H]4C[C@@H](O[C@@H]5O[C@@H](C)[C@@H](OC(C)=O)[C@@H](O)[C@@H]5O)CC[C@]4(COC(C)=O)[C@H]3CC[C@]12C` [STEREONSTEROID D], the IC50 with P388 amounted to 4.9 µg/mL (≈ 8.93 µM). Besides, the EC50 in the assay with HT-29 amounted to 5.2 µg/mL (≈ 9.48 µM).

`C=C[C@H]1CC[C@H]2[C@@H]3CC=C4C[C@@H](O[C@@H]5O[C@@H](C)[C@@H](O)[C@@H](OC(C)=O)[C@@H]5O)CC[C@]4(C)[C@H]3CC[C@]12C` [STEREONSTEROID H] displayed an IC50 with P388 of 5.4 µg/mL (≈ 11.1 µM). Moreover, the EC50 in the assay with HT-29 turned out to be 5.3 µg/mL (≈ 10.8 µM).

`C=CC1CCC2C3CCC4CC(OC5OC(C)C(O)C(OC(C)=O)C5O)CCC4(C)C3CCC12C` (stereo not drawn) yielded an IC50 with P388 of 13.3 µg/mL (≈ 27.1 µM). The EC50 in the assay on HT-29 was determined as 6.2 µg/mL (≈ 12.6 µM).

`C=C[C@H]1CC[C@H]2[C@@H]3CC[C@H]4C[C@@H](O[C@@H]5O[C@@H](C)[C@@H](OC(C)=O)[C@@H](O)[C@@H]5O)CC[C@]4(CO)[C@H]3CC[C@]12C` [STEREONSTEROID C] showed a 50% inhibitory concentration (IC50) with P388 of 3.1 µg/mL (≈ 6.12 µM). The EC50 with HT-29 turned out to be 2.7 µg/mL (≈ 5.33 µM).

In the assay on P388, `C=C[C@H]1CC[C@H]2[C@@H]3CC[C@H]4C[C@@H](O[C@@H]5O[C@@H](C)[C@@H](OC(C)=O)[C@@H](O)[C@@H]5O)CC[C@]4(C=O)[C@H]3CC[C@]12C` [STEREONSTEROID E] returned an IC50 of 3.8 µg/mL (≈ 7.53 µM). Also, the EC50 in the assay on HT-29 is 9.3 µg/mL (≈ 18.4 µM).

With `C=C[C@H]1CC[C@H]2[C@@H]3CC[C@H]4C[C@@H](O[C@@H]5OC[C@@H](O)[C@H](O)[C@H]5O)CC[C@]4(C)[C@H]3CC[C@]12C` [STEREONSTEROID I], inhibition with P388 was half-maximal at 5.9 µg/mL (≈ 13.6 µM) (IC50). Further, the EC50 with HT-29 was determined as 7.7 µg/mL (≈ 17.7 µM).
